Most compounds without a hit are left out; they make up all but 1.8% or so of the library.
Tb MetRS inh: blocks T. brucei methionyl-tRNA synthetase activity | purified T. brucei MetRS, ATP depletion, Kinase-Glo luminescence | inhibition, % at 11.9 µM | 360,000 compounds, 0.4% hits;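 active = inhibition above a per-plate cutoff of the control wells' mean inhibition plus 3 SD, cut at about 5.5% in these data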
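Test system: purified T. brucei MetRS enzyme. Also added: ATP, methionine and E. coli bulk tRNA substrates. Compound: 11.9 µM single point. Schedule: 15 min enzyme-compound preincubation, 2 h reaction, 10 min detection, 25 °C. Signal: luciferase luminescence of residual ATP, Kinase-Glo. Evaluation: percent inhibition versus plate control medians. Controls: DMSO wells, low control.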
E coli Lon inh: E. coli protease La inhibition | inhibition, % at 7.94 µM | P0A9M0 | purified E. coli Lon protease, fluorescence polarization | 360,000 compounds, 0.42% hits; in the data active = inhibition above about 13%, passing the limit was not always enough
PREPL inhibitor: inhibitors of human prolyl oligopeptidase-like enzyme PREPL; 320,000 compounds, 0.68% hits; AID 2751; recombinant PREPL, fluorescence polarization activity-based probe; inhibition, % at 5.96 µM
Target sequence (Q4J6C6 whole entry, looked up): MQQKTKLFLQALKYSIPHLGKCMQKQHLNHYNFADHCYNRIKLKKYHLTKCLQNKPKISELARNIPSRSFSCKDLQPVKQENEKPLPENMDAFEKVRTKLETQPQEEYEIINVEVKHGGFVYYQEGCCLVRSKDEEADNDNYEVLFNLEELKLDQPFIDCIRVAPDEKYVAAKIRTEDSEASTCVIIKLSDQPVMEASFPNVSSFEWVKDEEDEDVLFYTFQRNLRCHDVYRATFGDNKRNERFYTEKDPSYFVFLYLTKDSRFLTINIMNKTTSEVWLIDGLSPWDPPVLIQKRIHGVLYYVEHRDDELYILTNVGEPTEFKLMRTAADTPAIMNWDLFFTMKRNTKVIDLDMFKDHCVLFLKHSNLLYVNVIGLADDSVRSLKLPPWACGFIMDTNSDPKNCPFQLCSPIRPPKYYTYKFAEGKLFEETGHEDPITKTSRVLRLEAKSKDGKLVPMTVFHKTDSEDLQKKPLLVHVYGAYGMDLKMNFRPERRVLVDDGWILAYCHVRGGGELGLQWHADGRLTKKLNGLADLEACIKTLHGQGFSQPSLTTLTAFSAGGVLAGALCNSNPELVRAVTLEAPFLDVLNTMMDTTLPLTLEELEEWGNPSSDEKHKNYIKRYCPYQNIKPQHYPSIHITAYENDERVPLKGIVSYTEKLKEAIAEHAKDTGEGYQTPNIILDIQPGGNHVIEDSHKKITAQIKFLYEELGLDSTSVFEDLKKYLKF
SKN-1 inh: blocks SKN-1 activity in C. elegans; C. elegans VP596 Pgst-4::GFP/RFP ratio, acrylamide-induced, 24 h; 360,000 compounds, 0.49% hits; inhibition, % at 21.8 µM;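 active = interference check ratio from 0.5 to 1.5 plus GFP to RFP signal ratio inhibition reaching or exceeding a fixed threshold, cut at about 30% in these data, passing the limit was not always enough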
hiPSC survival: hiPSC single-cell survival enhancement; 360,000 compounds, 0.044% hits; survival enhancement, % at 20 µM; ATPlite luminescence; 100% = ROCK inhibitor wells, 0% = DMSO; in the data active = survival enhancement above about 18%;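 also: cells exposed to compounds for 16 hours before the ATP read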
MT1-MMP act inh: inhibitors of human MT1-MMP activation; GFP/RFP ratio change, % at 20 µM; P50281; HT1080 RFP-PRO-GFP cells, GFP/RFP ratio fluorescence, overnight; percent of plate control window, DMSO zero; 360,000 compounds, 0.061% hits;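 active = GFP/RFP ratio change of at least 30% with cell ATP level not reduced by more than half and red fluorescence within 50% of control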
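Assay system – RFP-PRO-GFP reporter HT1080 cells · Compound dosing – single dose of 20 µM compound, 1% DMSO final · Incubation – overnight compound exposure at 37 °C · Measure – GFP/RFP fluorescence ratio · Benchmarks – DMSO wells and RFP-L50D-GFP cells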
PREPL inh cf: human PREPL inhibition, confirmation. shares compounds with PREPL inhibitor. recombinant PREPL, fluorescence polarization activity probe. inhibition, % at 5.96 µM. 2,000 compounds, 67% hits
Numbers stand for hits; - = inactive; . = not tested or not shown; + = active, no number. Rule as the data show it, unless noted: active = inhibition above about 43%; inactive = the rest.

SMILES	Tb MetRS inh	E coli Lon inh	PREPL inhibitor	SKN-1 inh	hiPSC survival	MT1-MMP act inh	others
COC(=O)C1=C(c2cccc(C#N)c2)C[C@@H]2CC[C@H]1N2C(=O)NC1CC1	-	-	-	-	-	-
CC(C)C[C@H]1C(=O)N2CCCC2[C@]2(O)O[C@](NC(=O)[C@@H]3C=C4c5cccc6[nH]cc(c56)CC4N(C)C3)(C(C)C)C(=O)N12 (stereo not given in full)	-	-	-	-	-	-
C=C1C(C)C2C(Cc3ccccc3)NC(=O)C23OC(=O)/C=C/C(O)CCCC(C)C/C=C/C3C1O (stereo not given)	-	-	.	-	30	-
CC(C)[C@H]1C(=O)N2CCC[C@H]2[C@]2(O)O[C@](NC(=O)[C@@H]3C=C4c5cccc6[nH]cc(c56)C[C@H]4N(C)C3)(C(C)C)C(=O)N12	-	64	46	-	-	-
CC(C)n1c(O)c(C2c3cc(Cl)ccc3Oc3[nH]c(=O)n(C(C)C)c(=O)c32)c(=O)[nH]c1=O (stereo not given)	-	-	.	-	26	-
COc1ccc2[nH]cc(CCN=C(N)N)c2c1	-	-	-	-	-	-
O=C1NC(=O)C2(Cc3ccccc3N3CCCC32)C(=O)N1c1ccc(Cl)cc1 (stereo not given)	.	.	-	.	.	.
C[C@@H]1CN([C@@H](C)CO)C(=O)CCCn2nncc2CO[C@H]1CN(C)C(=O)Oc1ccc2ccccc2c1	-	-	.	-	-	-
C=C(C=O)CC1CC(O)[C@]2(C)OC3CC4OC5C[C@]6(C)O[C@]7(C)CCC8OC9C[C@]%10(C)OC%11C(C)=CC(=O)OC%11CC%10OC9C[C@@H](C)C8OC7CC6O[C@]5(C)CC5OC5C4OC3CC2O1 (stereo not given in full)	-	-	-	-	40	-
C=C1C(=O)O[C@@H]2C[C@@H](C)[C@@H]3C=CC(=O)[C@@]3(C)[C@@H](O)[C@H]12	-	-	-	-	82	-
CCCCc1nc2ccccc2c(=O)n1-c1ccccc1O	-	-	111	-	-	-	PREPL inh cf=-
COC(=O)C12OCC34C(CC5C(C)=C(O)C(=O)CC5(C)C3C(O)C1O)OC(=O)C(OC(=O)/C=C(\C)C(C)C)C24 (stereo not given)	-	-	.	56	-	-
CCC1(C)OC(c2ccccc2)=C/C(=C/C=C2C(=O)NC(=O)NC2=O)O1 (stereo not given)	-	-	.	48	-	-
CC/C(=N\NC(=O)Nc1ccccc1)c1c(O)n(Cc2ccccc2)c(=O)[nH]c1=O	-	-	-	-	-	-
O=C(N/N=C/c1c(O)n(Cc2ccccc2)c(=O)[nH]c1=O)c1ccccc1O	-	-	-	37	-	-
COc1ccc2c(c1)c(C(=O)CN1CCC3(CC1)OCCO3)c(C)n2Cc1ccccc1	-	-	58	-	-	-	PREPL inh cf=49
O=C1NC(=O)N(Cc2ccc(F)cc2)C(=O)/C1=C\c1ccc(N2CCCC2)cc1	-	-	-	39	-	-
COC(=O)C1=C(c2ccc(OC)c(OC)c2)C[C@@H]2CC[C@H]1N2C(=O)N1CCOCC1	-	-	-	-	-	-
CC(=O)c1ccc2c(c1)C1C(Cl)C(Sc3ccccc3[N+](=O)[O-])CC1C(C(=O)O)N2 (stereo not given)	-	22	-	-	-	45
CCN(CC)c1ccc(C=C2C(=O)N(C)C(=S)N(C)C2=O)o1	-	-	-	38	-	-
COc1cc2c(C(=O)N3CCN(C)CC3)c(C)n(C)c2cc1Br	-	20	-	-	-	-
O=C1NC(=O)N(c2ccc(F)cc2)C(=O)/C1=C/c1ccc(N2CCOCC2)cc1	-	-	-	-	-	-
Cc1c(C)c2ccc(OCC(=O)N3C[C@H]4C[C@@H](C3)c3cccc(=O)n3C4)cc2oc1=O	-	-	-	-	-	-
CCCCCCn1c(O)c(C=NCCCn2ccnc2)c(=O)[nH]c1=O	-	-	-	-	-	-
CN(C)P1(=O)N(C)CCN1C	-	-	.	-	-	-
O=C(O)c1cc[c]([Hg][Cl])cc1	-	-	-	45	-	-
O=S(=O)(c1cccc2ccccc12)N1Cc2ccccc2-n2nncc2C1	-	-	.	-	-	-
Fc1cccc(F)c1-c1nc(-c2ccc(Cl)cc2)no1	-	-	-	57	-	-
COc1ccc(Cn2c(O)c(C=NCCCn3ccnc3)c(=O)[nH]c2=O)cc1	-	-	-	-	18	-
